# Rows were chosen to be rich in hits. Some 0.86% of all compounds tested hit in one or more screens of this group.
# DTT redox prof: compounds producing H2O2 with reducing agent – biochemical, NIH compound library profiling, artefact control for MLSCN library redox annotation, primary screen | DTT-dependent redox cycling H2O2, phenol red/HRP absorbance; 100% = 100 µM peroxide control, 0% = buffer | activation, % at 10 µM | 0.03% of 200,000 active;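 active = activation of at least 50% relative to the plate's high and low controls in the primary single-dose screen; inactive = activation below 50%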;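 also: compound incubated with DTT at 0.8 mM final as the reducing agent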
# PERK inhibitor: block of dimerizer-induced PERK translation repression, primary screen, PERK inhibitor project, CHO PERK-DD cells, SEAP luminescence, HTS. inhibition, % at 5.6 µM. CHO PERK-DD fusion, SEAP luminescence translation reporter. Eukaryotic translation initiation factor 2-alpha kinase 3 (Homo sapiens), Q9NZJ5. 0.17% of 220,000 active;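 active = inhibition above the mean inhibition of all tested compounds plus 3 SD, set separately per screening campaign, cut at about 2.9% in these data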;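 also: PERK kinase domain activated by AP20187 dimerizer at 100 nM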
# TNAP inh no acc: human TNAP enzyme inhibitors, primary screen, biochemical, luminescent, no phosphate acceptor, uHTS | purified TNAP, CDP-star luminescence, 30 min | 0.26% of 200,000 active | inhibition, % at 20 µM | Alkaline phosphatase, tissue-nonspecific isozyme (Homo sapiens), P05186 | AID 1012, 2008;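 active = tissue-nonspecific alkaline phosphatase inhibition above about 50% at 20 µM in the single-dose screen, limit read from the data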
# Target sequence (P05186 whole entry, looked up): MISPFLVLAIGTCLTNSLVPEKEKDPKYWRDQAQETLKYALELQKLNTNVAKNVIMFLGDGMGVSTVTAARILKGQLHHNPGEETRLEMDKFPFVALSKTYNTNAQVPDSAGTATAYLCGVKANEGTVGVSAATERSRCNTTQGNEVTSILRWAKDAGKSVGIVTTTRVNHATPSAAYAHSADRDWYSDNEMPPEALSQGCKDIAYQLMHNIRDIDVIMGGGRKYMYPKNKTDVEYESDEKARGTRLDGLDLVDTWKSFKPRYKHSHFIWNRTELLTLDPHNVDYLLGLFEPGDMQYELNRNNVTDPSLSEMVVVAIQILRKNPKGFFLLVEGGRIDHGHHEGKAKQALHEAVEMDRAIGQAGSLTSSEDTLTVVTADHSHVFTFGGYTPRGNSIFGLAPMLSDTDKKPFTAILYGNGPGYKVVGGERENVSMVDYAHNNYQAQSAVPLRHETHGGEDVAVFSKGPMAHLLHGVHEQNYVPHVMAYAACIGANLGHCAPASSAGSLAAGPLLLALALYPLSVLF
# TNAP act hiacc: TNAP activators at high phosphate acceptor level, primary screen, biochemical, luminescence, uHTS | Alkaline phosphatase, tissue-nonspecific isozyme (Homo sapiens), P05186 | AID 1136, 2008 | purified TNAP, CDP-star luminescence, 1 M DEA, 30 min; active compounds read high; 0 = EDTA background, 1 = DMSO-only activity | activation factor at 20 µM | 200,000 tested, under 10 active;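 active = activation factor at least 2 at 20 µM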
#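 Dosing: 20 µM single point. System: human TNAP. Amount: TNAP 1/800 final. Incubation: 30 min, room temperature. Read-out: TNAP activation factor scaled between EDTA and DMSO control wells. Signal: luminescence from CDP-star hydrolysis. Medium: 1 M DEA, pH 9.8, Mg2+, Zn2+. Control set: EDTA negative control, DMSO positive control.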
# p97 ATPase inh: inhibitors of human p97 ATPase, primary screen, biochemical; Transitional endoplasmic reticulum ATPase (Homo sapiens), P55072; recombinant p97 ATPase, Kinase-Glo ATP luminescence, 3 h; inhibition, % at 8 µM; 0.42% of 220,000 active; AID 1481, 2009; in the data active = inhibition above about 15%
# TNAP inh hi DEA: human TNAP enzyme inhibitors, primary screen, biochemical, luminescent, high phosphate acceptor level, uHTS; Alkaline phosphatase, tissue-nonspecific isozyme (Homo sapiens), P05186; purified TNAP, CDP-star luminescence, 1 M DEA; inhibition, % at 20 µM; 0.03% of 200,000 active;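 active = over 50% inhibition of tissue-nonspecific alkaline phosphatase at 20 µM in the single-dose screen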
# Redox H2O2 DR: redox cycling H2O2 generation, confirmed. shares compounds with DTT redox prof. DTT-dependent redox cycling H2O2, phenol red-HRP absorbance. EC50, µM. 40% of 60 active;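 active = EC50 under a set limit for hydrogen peroxide production with the reducing agent DTT present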
# Hits are given with their value; – = inactive; · = not tested or not shown.
SMILES,DTT redox prof,PERK inhibitor,TNAP inh no acc,TNAP act hiacc,p97 ATPase inh,TNAP inh hi DEA,others
COc1cc(/C=C2\CC/C(=C\c3cc(OC)c(O)c(OC)c3)C2=O)cc(OC)c1O,–,–,61,–,19,57,
CC(C)[C@H](NC(=O)c1ccccc1)C(=O)OCC(=O)NCc1ccc(F)cc1,–,–,–,–,–,–,
CC1=C(C(=O)OCC(C)C)C(c2ccsc2)C2=C(CCCC2=O)N1 (stereo not given),–,–,–,–,–,–,
CCCc1cc(=O)[nH]c(SCCOc2ccc(Cl)cc2)n1,–,2.9,–,–,–,–,
COc1ccc(-c2cc(C(F)(F)F)nc(SCC(=O)Nc3cc(C)on3)n2)cc1OC,–,–,–,–,–,–,
CC(=O)c1sc(C(C)(C)C)cc1NC(=O)c1ccccc1C(=O)O,·,–,·,·,–,·,
COc1cc(/C=C2/CCC/C(=C\c3cc(O)c(OC)c(Cl)c3)C2=O)cc(Cl)c1O,–,–,52,–,–,53,
CN1CCN(C(=O)C2=C[C@H](C(C)(C)C)C[C@H](OCCCCO)O2)CC1,–,–,–,–,–,–,
O/N=C/c1ccc(-c2cc(Cl)ccc2Cl)o1,–,–,–,–,–,–,
C#CC1(NC(=O)NC(C)C)CCCCC1,–,–,–,–,–,–,
CCOc1ccccc1NC(=S)N(Cc1cc2ccc(C)cc2[nH]c1=O)CC1CCCN1CC (stereo not given),–,–,–,–,–,–,
S=C(Nc1ccc(Cl)c(Cl)c1)NC1CCCCC1,–,–,–,–,–,–,
Cc1ccc(-c2cc(C(=O)N/N=C/c3cccnc3)n[nH]2)o1,–,–,70.6,–,–,–,
O=C(O)CCCCCn1c(SCC(=O)N2CCCC2)nc2ccsc2c1=O,–,–,–,–,–,–,
Cc1ccccc1NNC(=O)C(=O)NNc1ccccc1C,·,–,·,·,–,·,
CC(C)CNC(=O)/C=C/c1cccs1,–,–,–,–,–,–,
O=[N+]([O-])c1cccnc1N1CCC(c2cc(-c3ccc(Cl)cc3Cl)n[nH]2)CC1,–,–,78.9,–,–,–,
CCOC(=O)N1CCN(c2cc(NCCC(=O)O)c3c4c(onc24)-c2ccccc2C3=O)CC1,141,–,–,–,–,–,Redox H2O2 DR=–
COc1cc(OC)c(OC)cc1CN1CCN(Cc2cccn2C)CC1,–,–,–,–,–,–,
C/C(=N\NC(=O)c1cccc(N/N=C(\C)c2cc(O)ccc2O)c1)c1cc(O)ccc1O,–,–,76,–,–,–,
Cc1nn(-c2ccccc2)c(C)c1/C=N/NC(=O)c1cc(-c2ccc(Cl)s2)[nH]n1,–,–,67,–,–,–,
O=C(CN1CCCN(Cc2ccc(F)cc2Cl)C1=O)NC1CCCC1,–,–,–,–,–,–,
CC(=O)C(C(C)=O)C1(O)C(=O)c2ccccc2C1=O,88,3.0,–,–,–,–,Redox H2O2 DR=–
C=CCCCCCCCCc1nc(SCC(C)=O)n[nH]1,·,–,·,·,–,·,
C/C(=N\OC(=O)c1ccccc1F)c1nccs1,–,3.4,–,–,–,–,
ClCC1=Nc2cccc3cccc(c23)N1,·,–,·,·,15,·,
NS(=O)(=O)c1ccc(CNC(=O)/C=C/c2ccccc2[N+](=O)[O-])cc1,–,–,62,–,–,–,
C=CCCCCCCCCc1nc(SCC(=O)O)n[nH]1,·,3.0,·,·,–,·,

# Screening data as filed in PubChem.
